The text below walks through data of ChEMBL document CHEMBL1777776, “Identification of 2-mercaptohexanoic acids as dual inhibitors of 5-lipoxygenase and microsomal prostaglandin E₂ synthase-1” (Bioorg Med Chem, 2011).

Structures are written as SMILES. Calls of active or inactive are those of the source. No cut-off for these calls is given here.

One assay addresses T1, Prostaglandin E synthase (Homo sapiens, UniProt O14684).
T1 sequence (O14684 whole entry): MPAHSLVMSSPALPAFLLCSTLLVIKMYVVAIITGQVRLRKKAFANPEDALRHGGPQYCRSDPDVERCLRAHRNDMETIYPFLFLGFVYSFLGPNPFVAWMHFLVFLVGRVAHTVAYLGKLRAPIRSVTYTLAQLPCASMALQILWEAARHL
The experiment in a line: Inhibition of mPGES-1 in human IL-1beta-stimulated A549 cell microsomes assessed as reduction of PGE2 formation from PGH2 after 15 mins. On the set-up: species or system Microsome. Put shortly: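 Microsomes from A549 cells stimulated 72 h with IL-1β (1 ng/ml), diluted to 50 µg/ml in 0.1 M potassium phosphate pH 7.4 with 2.5 mM glutathione. Preincubated with compound (1% DMSO final) 15 min at 4 °C. Reaction started with 20 µM PGH₂, run 1 min at 4 °C, stopped with FeCl₂/citric acid containing 11β-PGE₂; PGE₂ quantified. Mean of n = 3–5.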

In assay [1] the target is T2, Polyunsaturated fatty acid 5-lipoxygenase (Homo sapiens) (UniProt P09917).
T2 sequence (whole entry): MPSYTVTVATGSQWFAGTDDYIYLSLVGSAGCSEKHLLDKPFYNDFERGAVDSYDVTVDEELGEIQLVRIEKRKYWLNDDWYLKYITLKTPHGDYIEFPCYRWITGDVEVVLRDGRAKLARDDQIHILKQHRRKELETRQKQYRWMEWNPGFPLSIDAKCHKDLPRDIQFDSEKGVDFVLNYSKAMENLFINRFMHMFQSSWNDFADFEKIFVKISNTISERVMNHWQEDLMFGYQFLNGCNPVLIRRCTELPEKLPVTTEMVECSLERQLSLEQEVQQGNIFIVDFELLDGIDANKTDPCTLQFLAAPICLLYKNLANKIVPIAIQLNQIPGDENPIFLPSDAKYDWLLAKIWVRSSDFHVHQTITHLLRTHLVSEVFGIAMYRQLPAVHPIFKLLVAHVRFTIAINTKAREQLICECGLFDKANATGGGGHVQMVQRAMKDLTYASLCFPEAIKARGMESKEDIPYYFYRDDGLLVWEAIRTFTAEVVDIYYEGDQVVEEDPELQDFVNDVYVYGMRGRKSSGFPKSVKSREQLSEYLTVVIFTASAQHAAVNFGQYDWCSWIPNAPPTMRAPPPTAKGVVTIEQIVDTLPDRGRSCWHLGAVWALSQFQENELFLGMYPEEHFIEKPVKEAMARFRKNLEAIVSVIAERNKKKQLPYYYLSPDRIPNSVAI
The experiment in a line: Inhibition of 5-lipoxygenase in LPS/fMLP-stimulated human PMNL assessed as enzyme product formation preincubated 15 mins by ELISA analysis. To be noted: in the assay text read “10 mins” for “15 mins”. Summed up:
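Human PMNL in PBS/glucose primed with 1 µg/ml LPS for 10 min at 37 °C, then 0.3 U/ml adenosine deaminase added. After another 10 min, cells given compound (0.3–10 µM) for 10 min, then stimulated with 1 µM fMLP. LTB₄ measured by ELISA.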
A general note: In an ELISA, binding on a coated surface is turned into a signal by an enzyme label.

Assay [2] addresses T3, Cytosolic phospholipase A2 (Homo sapiens) (UniProt P47712).
T3 sequence (whole entry): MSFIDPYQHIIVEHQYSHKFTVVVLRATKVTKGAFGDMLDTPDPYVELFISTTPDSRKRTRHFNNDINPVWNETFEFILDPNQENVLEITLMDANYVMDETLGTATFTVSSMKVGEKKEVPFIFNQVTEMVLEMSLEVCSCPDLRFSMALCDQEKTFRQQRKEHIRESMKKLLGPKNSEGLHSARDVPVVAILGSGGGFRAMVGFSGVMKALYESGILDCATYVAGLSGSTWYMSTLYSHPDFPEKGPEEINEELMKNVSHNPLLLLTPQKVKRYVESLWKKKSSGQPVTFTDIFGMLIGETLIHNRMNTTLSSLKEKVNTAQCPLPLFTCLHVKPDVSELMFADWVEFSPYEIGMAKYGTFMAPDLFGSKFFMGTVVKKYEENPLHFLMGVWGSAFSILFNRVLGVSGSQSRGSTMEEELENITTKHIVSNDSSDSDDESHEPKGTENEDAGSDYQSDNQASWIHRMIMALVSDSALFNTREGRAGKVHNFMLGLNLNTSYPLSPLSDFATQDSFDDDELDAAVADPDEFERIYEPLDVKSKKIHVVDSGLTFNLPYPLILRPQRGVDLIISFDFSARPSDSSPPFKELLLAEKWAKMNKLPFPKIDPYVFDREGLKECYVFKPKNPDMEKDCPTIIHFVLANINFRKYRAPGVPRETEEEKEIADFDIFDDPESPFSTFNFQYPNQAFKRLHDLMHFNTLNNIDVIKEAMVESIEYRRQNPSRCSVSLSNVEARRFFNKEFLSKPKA
The experiment in a line: Inhibition of cPLA2 assessed as residual activity at 10 uM after 5 mins.

Regarding `CCCCC(Sc1ccc(OCCCOc2ccc(-c3ccccc3)cc2)cc1)C(=O)O` (stereo not drawn), on Prostaglandin E synthase, the IC50 (usually the concentration at which inhibition is half-maximal) worked out at 2200 nM. In addition, the inhibition entry in assay [1] is “Active”. Besides, the Activity in assay [2] amounted to 106%.
